# Article PMC3243785 (Chemical research in toxicology, 2011)
# Where two headings read alike, the source gives them in different places.
# Legend:
# [1] = tested on: hepatic microsomes from PB-, DEX- or VEH-treated rats (P450 enzymes); assay type: in vitro ADME, rat; conditions: for Metabolite identified by GC/MS (major/minor): large scale experiment; for Metabolite formation, Percent of ΣOH-PCB: 37°C; for Percent of PCB 136 metabolized to the metabolite: microsomes from PB-, DEX- or VEH-treated rats; for Percent of PCB 136 metabolized to the metabolite / Percent of PCB 136 converted to the metabolite: 50 μM PCB 136; for Formation of metabolite relative to microsomes from VEH-treated rats: 2 min incubation
# [2] = tested on: hepatic microsomes from PB-, DEX- or VEH-treated rats (P450 enzymes); assay: Enantioselective gas chromatography; assay type: in vitro ADME, rat; conditions: for Enantiomeric fraction (EF), range over time course: 50 μM PCB 136
# rat recombinant P450 2B1 = conditions: cited from earlier work
# [3] = tested on: Ryanodine receptors (RyRs); conditions: cited from earlier work
# P450 3A = assay: BQ activity of hepatic microsomes from inducer-treated rats; assay type: biochemical, rat; conditions: intraperitoneal inducer treatment of male Sprague-Dawley rats, relative to VEH
# P450 2B enzymes = assay: BROD activity of hepatic microsomes from inducer-treated rats; assay type: biochemical, rat; conditions: intraperitoneal inducer treatment of male Sprague-Dawley rats, relative to VEH
# [4] = Aqueous solubility of PCB 136 in incubation buffer by light scattering; assay type: physicochemical; conditions: phosphate buffer (incubation buffer), pH 7.4
# Method in brief: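 Test compound dissolved in DMSO was added to 0.1 M phosphate buffer containing 3 mM MgCl2. Light scattering was read at 37 °C in a Peltier-controlled luminescence spectrophotometer, with excitation and emission both at 400 nm and 5 nm slits. Integration time was 5 s, with 5 min pre-recording followed by 5 min recording.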
# [5] = microsomes from PB-treated rats
# [6] = microsomes from DEX-treated rats, 5 μM PCB 136, 5 min
# [7] = microsomes from PB-treated rats, 5 μM PCB 136, 5 min
# [8] = microsomes from VEH-treated rats, 5 μM PCB 136, 5 min
# [9] = microsomes from PB-treated rats, 50 μM PCB 136, 5 min
# [10] = all incubations with 5 μM PCB 136
# [11] = all three microsomal preparations
# [12] = microsomes from DEX-treated rats
compound,measurement,setting,value
"Oc1c(O)c(Cl)c(-c2c(Cl)ccc(Cl)c2Cl)c(Cl)c1Cl [4,5-diOH-PCB 136, 2,2',3,3',6,6'-hexachlorobiphenyl-4,5-diol]",Metabolite identified by GC/MS (major/minor),[1]; [5],minor metabolites
same,"Metabolite formation, Percent of ΣOH-PCB",[1]; [6],3%
same,Percent of PCB 136 metabolized to the metabolite,[1],< 0.1%
same,"Metabolite formation, Percent of ΣOH-PCB",[1]; [7],22%
same,"Metabolite formation, Percent of ΣOH-PCB",[1]; [8],2%
same,"Metabolite formation, Percent of ΣOH-PCB","[1]; microsomes from VEH-treated rats, 50 μM PCB 136, 5 min",1%
"Oc1cc(Cl)c(-c2c(Cl)ccc(Cl)c2Cl)c(Cl)c1Cl [4-OH-PCB 136, 2,2',3,3',6,6'-hexachlorobiphenyl-4-ol]",Metabolite identified by GC/MS (major/minor),[1]; [5],minor metabolites
same,"Metabolite formation, Percent of ΣOH-PCB",[1]; [6],3%
same,"Metabolite formation, Percent of ΣOH-PCB","[1]; microsomes from DEX-treated rats, 50 μM PCB 136, 5 min",2%
same,Percent of PCB 136 metabolized to the metabolite,[1],0.1%
same,"Metabolite formation, Percent of ΣOH-PCB",[1]; [9],1%
same,"Metabolite formation, Percent of ΣOH-PCB",[1]; [8],15%
same,Enantiomeric fraction (EF),"[2]; DEX-microsomes, 5 μM PCB 136, 30 min",0.22
same,Enantiomeric fraction (EF),"[2]; DEX-microsomes, 50 μM PCB 136, 1 min",0.39
same,Enantiomeric fraction (EF),"[2]; DEX-microsomes, 50 μM PCB 136, 10 min",0.33
same,Enantiomeric fraction (EF),"[2]; PB-microsomes, 50 μM PCB 136, 1 min",0.43
same,"Enantiomeric fraction (EF), direction of enrichment",[2]; [10],< 0.5
same,"Enantiomeric fraction (EF), direction of enrichment",[2]; [11],< 0.5
same,Formation of metabolite by rat recombinant P450 2B1,rat recombinant P450 2B1,no detectable quantities
same,Concentration needed to double basal RyR activity (EC2x),[3],1.60 µM
"Oc1cc(Cl)c(Cl)c(-c2c(Cl)ccc(Cl)c2Cl)c1Cl [5-OH-PCB 136, 2,2',3,3',6,6'-hexachlorobiphenyl-5-ol]",Metabolite identified by GC/MS (major/minor),[1]; [5],major metabolite
same,"Metabolite formation, Percent of ΣOH-PCB",[1]; [6],94%
same,Percent of PCB 136 converted to the metabolite,[1]; [12],~2%
same,Formation of metabolite relative to microsomes from VEH-treated rats,[1]; [12],8 times
same,"Metabolite formation, Percent of ΣOH-PCB",[1]; [7],78%
same,Percent of PCB 136 converted to the metabolite,[1]; [5],approximately 22%
same,"Metabolite formation, Percent of ΣOH-PCB",[1]; [9],99%
same,Formation of metabolite relative to microsomes from VEH-treated rats,[1]; [5],84 times
same,"Metabolite formation, Percent of ΣOH-PCB",[1]; [8],83%
same,Percent of PCB 136 converted to the metabolite,[1]; microsomes from VEH-treated rats,~0.4%
same,"Enantiomeric fraction (EF), range over time course",[2]; PB-microsomes,0.70-0.72
same,"Enantiomeric fraction (EF), range over time course",[2]; VEH-microsomes,0.62-0.75
same,Enantiomeric fraction (EF),"[2]; VEH-microsomes, 50 μM PCB 136, 1 min",0.62
same,"Enantiomeric fraction (EF), direction of enrichment",[2]; [10],> 0.5
same,"Enantiomeric fraction (EF), direction of enrichment",[2]; [11],> 0.5
Clc1ccc(Cl)c(-c2c(Cl)ccc(Cl)c2Cl)c1Cl [(-)-PCB 136],Activity towards RyRs,[3]; enantiospecific,displays activity
"C[C@@H]1C[C@H]2[C@@H]3CCC4=CC(=O)C=C[C@]4(C)[C@@]3(F)[C@@H](O)C[C@]2(C)[C@@]1(O)C(=O)CO [DEX, dexamethasone]",Increase in BQ activity in hepatic microsomes of treated rats,P450 3A,84 fold
same,Increase in BROD activity in hepatic microsomes of treated rats,P450 2B enzymes,7 fold
"CCC1(c2ccccc2)C(=O)NC(=O)NC1=O [PB, phenobarbital]",Increase in BROD activity in hepatic microsomes of treated rats,P450 2B enzymes,94 fold
"Clc1ccc(Cl)c(-c2c(Cl)ccc(Cl)c2Cl)c1Cl [PCB 136, 2,2',3,3',6,6'-hexachlorobiphenyl]",solubility,[4],~0.25 µM
same,Enantiomeric fraction (EF),"[2]; PB-microsomes, 5 μM PCB 136, 5 min incubation",0.35
same,Enantiomeric fraction (EF),"[2]; VEH-microsomes, 5 μM PCB 136, 5 min incubation",0.49
